Calls of active or inactive are those of the source. The calls are words filed in the database; no cut-off is given here.
Experiments:
[1] = test system: Chromobacterium violaceum; experiment: Inhibition of quorum sensing system in Chromobacterium violaceum ATCC 31532 assessed as inhibition of violacein pigment production at 30 ug/disk after 48 hrs by NCCLS disk diffusion method
Outline: (§1)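 Sterile 5.2 mm filter-paper disks were loaded with 30.0, 15.0, 7.5, 5.0 and 2.5 per disk from MeOH solutions and air-dried for 1 h. They were placed on trypticase soy agar spread with C. violaceum broth culture (10^6 cfu/mL, 0.5 McFarland) and incubated 48 h at 26 °C. The endpoint was the minimum amount per disk giving a colourless, opaque but viable halo, meaning violacein loss without growth inhibition. Kojic acid and Cu2O served as positive controls.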

[2] = test system: Chromobacterium violaceum; experiment: Inhibition of quorum sensing system in Chromobacterium violaceum ATCC 31532 assessed as inhibition of violacein pigment production measured per disk after 48 hrs by NCCLS disk diffusion method; outline: as §1
[3] = test system: Chromobacterium violaceum; experiment: Antibacterial activity against Chromobacterium violaceum ATCC 31532 assessed as growth inhibition at 2.5 to 30 ug/disk after 48 hrs by NCCLS disk diffusion method; assay type: functional, organism-based

Row | SMILES | inhibition [1] | INH [2] [µg] | growth inhibition (GI) [3]
1 | C=C(C)[C@H]1CC/C(C)=C/CCC(C)C(=O)CC/C(COC)=C/[C@@H]1O (stereo not given in full) | inactive | – | –
2 | C=C(C)[C@H]1CC/C(C)=C/C/C=C(/C)[C@H](O)CC/C(COC(C)=O)=C/[C@@H]1O | inactive | – | –
3 | C=C(C)[C@@H]1CC[C@@H](C)[C@H](OC(C)=O)CC[C@H](C)CC(=O)C[C@@H](C)[C@H](OC(C)=O)C1 | – | 30 | inactive
4 | C=C(C)[C@@H]1CC[C@@H](C)C(=O)CC[C@H](C)CC(=O)C[C@@H](C)[C@H](O)C1 | inactive | – | –
5 | C=C(C)[C@@H]1C/C=C(/COC(C)=O)CC[C@H]2O[C@]2(C)CC/C=C(\C)CC1 | inactive | – | –
6 | C=C(C)[C@H]1CC/C(C)=C/CC[C@@](C)(O)[C@@H]2CC/C(=C/[C@@H]1O)CO2 | inactive | – | –
7 | C=C(C)[C@@H]1C/C=C(\COC(C)=O)CC[C@@H](O)[C@](C)(Cl)CC/C=C(\C)CC1 | inactive | – | –
8 | C=C(C)[C@H]1CC/C(C)=C/CC[C@@]2(C)O[C@@H]2CC/C(COC(C)=O)=C\[C@@H]1O | inactive | – | –
9 | C=C(C)[C@H]1CC/C(C)=C/CC[C@@](C)(O)[C@H](O)CC/C(CO)=C/[C@@H]1O | inactive | – | –
10 | C=C(C)[C@@H]1CC[C@@H](C)[C@H](OC(C)=O)CC[C@@H](C)CC(=O)C[C@@H](C)[C@H](OC(C)=O)C1 | – | 15 | –
11 | C=C(C)[C@H]1CC/C(C)=C/CC[C@]2(C)O[C@H]1/C=C(\COC(C)=O)CC[C@H]2O | inactive | – | –
12 | C=C(C)[C@H]1CC/C(C)=C/CC[C@@]2(C)O[C@@H]2CC/C(COC(C)=O)=C\[C@@H]1OC(C)=O | inactive | – | –
13 | C=C(C)[C@H]1CC/C(C)=C/CC[C@@]2(C)O[C@@H]2CCC(C=O)=CC1=O | inactive | – | –
14 | C=C(C)[C@H]1CC[C@@](C)(I)[C@H]2CC[C@@](C)(O2)[C@@H](I)CC/C(COC(C)=O)=C/[C@@H]1O | inactive | – | –
15 | C=C(C)[C@H]1CC/C(C)=C/CCC(C)(C=O)CC/C(COC(C)=O)=C/[C@@H]1O (stereo not given in full) | – | 7.5 | –
16 | C=C(C)[C@@H]1CC[C@@H](C)[C@H](O)CC[C@H](C)CC2(O)C[C@@H](C)[C@@H](C1)O2 | – | 7.5 | inactive
17 | C=C(C)[C@@H]1C/C=C(\COC(C)=O)CC[C@@H](O)/C(C)=C\C/C=C(\C)CC1 | inactive | – | –
18 | C=C(C)[C@H]1CC[C@@](C)(O)[C@H]2CCC(=C)[C@@H](CC/C(CO)=C/[C@@H]1O)O2 | inactive | – | –
19 | C=C(C)[C@H]1CC/C(C)=C/C/C=C(/C)[C@@H](O)CC/C(COC(C)=O)=C\[C@@H]1OC(C)=O | – | 7.5 | –

Row | SMILES | inhibition [1] | INH [2] [µg] | growth inhibition (GI) [3]
20 | C=C(C)[C@H]1CC/C(C)=C/CC[C@](C)(O)[C@H](O)CC/C(COC(C)=O)=C/[C@@H]1O | – | 7.5 | –
21 | C=C(C)[C@H]1CC/C(C)=C/CC[C@@](C)(Cl)[C@H](O)CC/C(COC(C)=O)=C/[C@@H]1O | – | 7.5 | –
22 | C=C1CC/C=C(\C)CC[C@H](C(=C)C)[C@@H](OC(C)=O)/C=C(/COC(C)=O)CC[C@H]1O | – | 7.5 | –
23 | C=C(C)[C@@H]1CC[C@@H](C)C(=O)CC[C@H](C)CC(=O)C[C@@H](C)[C@H](OC(C)=O)C1 | – | 7.5 | –
24 | C=C(C)[C@@H]1C/C=C(\COC(C)=O)CC[C@@H](O)C(=C)CC/C=C(\C)CC1 | inactive | – | –
25 | C=C(C)[C@@H]1CC[C@@H](C)[C@H](O)CC[C@H](C)CC(=O)C[C@@H](C)[C@H](O)C1 | – | 7.5 | –
26 | C=C1CC/C=C(\C)CC[C@H](C(=C)C)[C@@H](O)/C=C(\COC(C)=O)CC[C@H]1O | – | 7.5 | –
27 | C=C(C)[C@H]1CC/C(C)=C/CC[C@@](C)(Cl)[C@H](O)CC/C(COC(C)=O)=C\[C@@H]1OC(C)=O | inactive | – | –
28 | C=C(C)[C@@H]1CC[C@@H](C)C(=O)CC[C@H](C)CC2(O)C[C@@H](C)[C@@H](C1)O2 | inactive | – | –
29 | C=C(C)[C@H]1CC/C(C)=C/CC[C@@]2(C)O[C@H]1/C=C(\CO)CC[C@H]2O | – | 30 | –
30 | C=C(C)[C@@H]1CC[C@@H](C)[C@H](O)CC[C@@H](C)CC2(O)C[C@@H](C)[C@@H](C1)O2 | inactive | – | –
31 | C=C(C)[C@H]1CC/C(C)=C/CC[C@@](C)(Cl)[C@H](O)CC/C(CO)=C/[C@@H]1O | – | 30 | –
32 | C=C(C)[C@H]1CC/C(C)=C/CC[C@@]2(C)O[C@@H]2CC/C(C=O)=C/[C@@H]1O | inactive | – | –
33 | C=C(C)[C@@H]1CC[C@@H](C)[C@H](O)CC[C@@H](C)CC(=O)C[C@@H](C)[C@H](O)C1 | inactive | – | –
34 | C=C(C)[C@H]1CC/C(C)=C/C/C=C(\C)[C@H](O)CC/C(COC(C)=O)=C\[C@@H]1OC(C)=O | – | 2.5 | –
35 | C=C(C)[C@H]1C[C@H](O)/C(C)=C/CC[C@@]2(C)O[C@@H]2CC/C(COC(C)=O)=C/[C@@H]1O | – | 30 | –
36 | C=C(C)[C@H]1CC/C(C)=C/CC[C@@]2(C)O[C@@H]2CC/C(CO)=C\[C@@H]1O | inactive | – | –
37 | O=c1cc(CO)occ1O | – | 90 | –
38 | CC(=O)OCC12CC[C@H]3O[C@]3(C)CCC3OC3(C)CC[C@H]([C@]3(C)CO3)[C@@H](O)C1O2 (stereo not given in full) | inactive | – | –

— ChEMBL document CHEMBL2311527, “Synthesis of cembranoid analogues and evaluation of their potential as quorum sensing inhibitors” (Bioorg Med Chem, 2013)
